Reference: ChEMBL document CHEMBL5303300, “EUbOPEN Chemogenomics Library - Multiplex” (2023)
“And” between values parts separate entries of the source, which are not always exact repeats. Identical values can stand only once.

Test system: Fibroblast
Assay: Multiplex assay against human fibroblast
Type: toxicity, cell-based
Settings: number of replicates 2
How it was run: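 Live cells were stained at seeding with Hoechst33342, BioTracker Green Microtubule Cytoskeleton Dye, MitoTracker Red and Annexin V Alexa Fluor 680. Following compound addition, they were imaged on a CQ1 microscope at 37°C and 5% CO2 and gated by CellPathfinder machine learning into Hoechst high-intensity objects or normal cells, with normal cells split into healthy, pyknosed or fragmented nuclei and pyknosed cells into mitotic or apoptotic. Tubulin, mitochondrial-mass and membrane-permeability phenotypes are per cents of healthy-nucleus cells.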

[1] = 12 h, 1 µM, compound concentration 1 uM
[2] = 12 h, 10 µM, compound concentration 10 uM
[3] = 24 h, 1 µM, compound concentration 1 uM
[4] = 24 h, 10 µM, compound concentration 10 uM
[5] = 48 h, 1 µM, compound concentration 1 uM
[6] = 48 h, 10 µM, compound concentration 10 uM

Br.Cc1cccc(C2CN(C)CCc3c2cc(O)c(O)c3Cl)c1 (configuration not stated)
Population Apoptotic (%) [1]: 50% and 47%
Population Fragmented Nuclei (%) [1]: 10% and 13%
Population Healthy Nuclei (%) [1]: 79%
Population Hoechst High Intensity Objects (%) [1]: 0%
Population Membrane Permeable-Phenotype (%) [1]: 1% and 4%
Population Mitochondria Different-Phenotype (%) [1]: 0% and 1%
Population Mitotic Cells (%) [1]: 50% and 52%
Population Normal (%) [1]: 100%
Population Pyknosed Nuclei (%) [1]: 10% and 6%
Population Tubulin-Different-Phenotype (%) [1]: 9% and 5%
Total Cell Count [1]: 210 and 248
Population Apoptotic (%) [2]: 68% and 66%
Population Fragmented Nuclei (%) [2]: 11% and 13%
Population Healthy Nuclei (%) [2]: 77% and 78%
Population Hoechst High Intensity Objects (%) [2]: 0%
Population Membrane Permeable-Phenotype (%) [2]: 2%
Population Mitochondria Different-Phenotype (%) [2]: 1% and 5%
Population Mitotic Cells (%) [2]: 31% and 33%
Population Normal (%) [2]: 99% and 100%
Population Pyknosed Nuclei (%) [2]: 11% and 8%
Population Tubulin-Different-Phenotype (%) [2]: 10% and 11%
Total Cell Count [2]: 167 and 173
Population Apoptotic (%) [3]: 57% and 53%
Population Fragmented Nuclei (%) [3]: 10% and 14%
Population Healthy Nuclei (%) [3]: 82% and 80%
Population Hoechst High Intensity Objects (%) [3]: 0%
Population Membrane Permeable-Phenotype (%) [3]: 1%
Population Mitochondria Different-Phenotype (%) [3]: 0% and 1%
Population Mitotic Cells (%) [3]: 42% and 46%
Population Normal (%) [3]: 99% and 100%
Population Pyknosed Nuclei (%) [3]: 6% and 5%
Population Tubulin-Different-Phenotype (%) [3]: 8% and 3%
Total Cell Count [3]: 205 and 242
Population Apoptotic (%) [4]: 50% and 70%
Population Fragmented Nuclei (%) [4]: 10% and 15%
Population Healthy Nuclei (%) [4]: 79% and 78%
Population Hoechst High Intensity Objects (%) [4]: 0%
Population Membrane Permeable-Phenotype (%) [4]: 3% and 0%
Population Mitochondria Different-Phenotype (%) [4]: 0%
Population Mitotic Cells (%) [4]: 50% and 30%
Population Normal (%) [4]: 100%
Population Pyknosed Nuclei (%) [4]: 9% and 5%
Population Tubulin-Different-Phenotype (%) [4]: 8% and 7%
Total Cell Count [4]: 165 and 174
Population Apoptotic (%) [5]: 50% and 62%
Population Fragmented Nuclei (%) [5]: 13%
Population Healthy Nuclei (%) [5]: 80% and 83%
Population Hoechst High Intensity Objects (%) [5]: 0%
Population Membrane Permeable-Phenotype (%) [5]: 1% and 2%
Population Mitochondria Different-Phenotype (%) [5]: 1% and 0%
Population Mitotic Cells (%) [5]: 50% and 37%
Population Normal (%) [5]: 99% and 100%
Population Pyknosed Nuclei (%) [5]: 5% and 3%
Population Tubulin-Different-Phenotype (%) [5]: 4% and 1%
Total Cell Count [5]: 211 and 238
Population Apoptotic (%) [6]: 44% and 100%
Population Fragmented Nuclei (%) [6]: 12% and 15%
Population Healthy Nuclei (%) [6]: 82%
Population Hoechst High Intensity Objects (%) [6]: 0%
Population Membrane Permeable-Phenotype (%) [6]: 2% and 0%
Population Mitochondria Different-Phenotype (%) [6]: 0%
Population Normal (%) [6]: 100%
Population Pyknosed Nuclei (%) [6]: 5% and 1%
Population Tubulin-Different-Phenotype (%) [6]: 3% and 4%
Total Cell Count [6]: 178 and 170

CS(=O)(=O)c1ccc(C(=O)Nc2cccc(COc3ccc(Br)cc3CN3CC[C@@H](O)C3)c2)c(Cl)c1.O=CO
Population Apoptotic (%) [1]: 41% and 38%
Population Fragmented Nuclei (%) [1]: 8%
Population Healthy Nuclei (%) [1]: 61% and 73%
Population Hoechst High Intensity Objects (%) [1]: 0%
Population Mitotic Cells (%) [1]: 58% and 61%
Population Normal (%) [1]: 100%
Population Pyknosed Nuclei (%) [1]: 18%
Total Cell Count [1]: 146 and 167
Population Apoptotic (%) [2]: 50% and 40%
Population Fragmented Nuclei (%) [2]: 18% and 16%
Population Healthy Nuclei (%) [2]: 55% and 61%
Population Hoechst High Intensity Objects (%) [2]: 0%
Population Mitotic Cells (%) [2]: 49% and 59%
Population Normal (%) [2]: 100%
Population Pyknosed Nuclei (%) [2]: 25% and 22%
Total Cell Count [2]: 224 and 280
Population Apoptotic (%) [3]: 60% and 46%
Population Fragmented Nuclei (%) [3]: 14% and 15%
Population Healthy Nuclei (%) [3]: 63% and 67%
Population Hoechst High Intensity Objects (%) [3]: 0%
Population Mitotic Cells (%) [3]: 40% and 53%
Population Normal (%) [3]: 100%
Population Pyknosed Nuclei (%) [3]: 22% and 17%
Total Cell Count [3]: 156 and 186
Population Apoptotic (%) [4]: 72% and 79%
Population Fragmented Nuclei (%) [4]: 28% and 23%
Population Healthy Nuclei (%) [4]: 52% and 63%
Population Hoechst High Intensity Objects (%) [4]: 1% and 0%
Population Mitotic Cells (%) [4]: 27% and 20%
Population Pyknosed Nuclei (%) [4]: 18% and 13%
Total Cell Count [4]: 262 and 331
Population Apoptotic (%) [5]: 71% and 57%
Population Fragmented Nuclei (%) [5]: 18% and 16%
Population Healthy Nuclei (%) [5]: 62% and 67%
Population Hoechst High Intensity Objects (%) [5]: 0%
Population Mitotic Cells (%) [5]: 28% and 42%
Population Normal (%) [5]: 100%
Population Pyknosed Nuclei (%) [5]: 18% and 15%
Total Cell Count [5]: 154 and 164
Population Apoptotic (%) [6]: 84% and 82%
Population Fragmented Nuclei (%) [6]: 32% and 30%
Population Healthy Nuclei (%) [6]: 56% and 58%
Population Hoechst High Intensity Objects (%) [6]: 1% and 0%
Population Mitotic Cells (%) [6]: 15% and 17%
Population Normal (%) [6]: 100%
Population Pyknosed Nuclei (%) [6]: 10%
Total Cell Count [6]: 300 and 395
